Legend:
[1] = system: Stomach; test: Biodistribution in CD1 mouse stomach at 300 kBq, iv after 5 mins by gamma counting; assay type: ADME, organism-based; conditions: in vivo
Procedure, shortened: (§1)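 Female CD-1 mice received the 18F tracer iv at 300 kBq in 0.9% NaCl containing 5% ethanol; 3–6 animals per time point (5, 30, 60, 120 min p.i.). Animals anaesthetized, blood and urine collected, killed by cervical luxation, organs dissected and weighed, counted in calibrated gamma counter. %ID/g = tissue counts / initial dose counts / tissue weight; mean with SD.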

[2] = Biodistribution in CD1 mouse urine at 300 kBq, iv after 30 mins by gamma counting; assay type: ADME, organism-based; conditions: in vivo, 0.5 h
Procedure, shortened: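 Female CD-1 mice received 300 kBq of the radiotracer i.v.; 3–6 animals per time point were anaesthetised at 5, 30, 60 or 120 min p.i. Blood and urine were collected, animals were killed by cervical dislocation, and organs were dissected and weighed. Activity was counted in a calibrated gamma counter and expressed as % injected dose per g wet tissue, mean with SD.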

[3] = system: Cerebellum; test: Biodistribution in CD1 mouse cerebellum at 300 kBq, iv after 30 mins by gamma counting; assay type: ADME, organism-based; conditions: in vivo, 0.5 h
Procedure, shortened: (§2)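 Female CD-1 mice received [18F]1 (300 kBq) i.v.; 3–6 animals per time point anesthetized at 5, 30, 60 or 120 min p.i., blood and urine collected, animals euthanized by cervical dislocation, organs dissected and weighed. Radioactivity counted in a calibrated gamma counter; % ID/g = tissue counts / initial dose counts / tissue weight; means with SD.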

[4] = system: Liver; test: Biodistribution in CD1 mouse liver at 300 kBq, iv after 120 mins by gamma counting; assay type: ADME, organism-based; conditions: in vivo, 2 h; procedure, shortened: as §1
[5] = system: Stomach; test: Biodistribution in CD1 mouse stomach at 300 kBq, iv after 30 mins by gamma counting; assay type: ADME, organism-based; conditions: in vivo, 0.5 h; procedure, shortened: as §1
[6] = system: Striatum; test: Biodistribution in CD1 mouse striatum in brain saggital section at 24 MBq, iv at 45 mins by autoradiography; assay type: ADME, organism-based; conditions: in vivo, 0.75 h
Procedure, shortened: (§3)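 Ex vivo autoradiography: female CD-1 mouse given 18F tracer iv (24 MBq), killed 45 min p.i.; brain hemispheres frozen in isopentane (−35 °C), 12 µm sagittal cryostat sections thaw-mounted, air-dried and exposed to 18F-sensitive phosphor screens. Regional uptake compared with anterior olfactory bulb as nontarget region (target-to-nontarget ratio).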

[7] = system: Muscle tissue; test: Biodistribution in CD1 mouse muscle at 300 kBq, iv after 60 mins by gamma counting; assay type: ADME, organism-based; conditions: in vivo, 1 h; procedure, shortened: as §1
[8] = Octanol-phosphate buffer partition coefficient, log D of the compound at pH 7.2 by shake-flask method; assay type: physicochemical
Procedure, shortened: (§4)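 Shake-flask distribution of the radioligand between n-octanol and aqueous buffer at pH 7.2, either phosphate buffer or phosphate-saline; n = 3.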

[9] = Ratio of biodistribution in anterior olfactory bulb to facial nucleus in brain saggital section of CD1 mouse at 24 MBq, iv after 45 mins; assay type: ADME, organism-based; conditions: in vivo, 0.75 h
Procedure, shortened: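 Female CD-1 mouse given 24 MBq radiotracer i.v. and killed at 45 min. The brain hemispheres were frozen in isopentane (−35 °C), cut into 12 µm sagittal cryosections and exposed to 18F-sensitive phosphor screens. Regional uptake was expressed as a target-to-nontarget ratio, with the anterior olfactory bulb as the nontarget reference.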

[10] = system: Mus musculus; test: Biodistribution in CD1 mouse large intestine at 300 kBq, iv after 60 mins by gamma counting; assay type: ADME, organism-based; conditions: in vivo, 1 h; procedure, shortened: as §1
[11] = system: Mus musculus; test: Biodistribution in CD1 mouse thymus at 300 kBq, iv after 120 mins by gamma counting; assay type: ADME, organism-based; conditions: in vivo, 2 h; procedure, shortened: as §1
[12] = system: Liver; test: Biodistribution in CD1 mouse liver at 300 kBq, iv after 60 mins by gamma counting; assay type: ADME, organism-based; conditions: in vivo, 1 h; procedure, shortened: as §1
[13] = system: Heart; test: Biodistribution in CD1 mouse heart at 300 kBq, iv after 120 mins by gamma counting; assay type: ADME, organism-based; conditions: in vivo, 2 h; procedure, shortened: as §1
[14] = system: Femur; test: Biodistribution in CD1 mouse flushed femur at 300 kBq, iv after 5 mins by gamma counting; assay type: ADME, organism-based; conditions: in vivo; procedure, shortened: as §2
[15] = system: Muscle tissue; test: Biodistribution in CD1 mouse muscle at 300 kBq, iv after 5 mins by gamma counting; assay type: ADME, organism-based; conditions: in vivo; procedure, shortened: as §1
[16] = system: Urinary bladder; test: Biodistribution in CD1 mouse bladder at 300 kBq, iv after 120 mins by gamma counting; assay type: ADME, organism-based; conditions: in vivo, 2 h; procedure, shortened: as §2
[17] = Chemical stability of the compound in 0.01 M Tris-HCl at pH 7.4 assessed as compound remaining after 2 hrs by radio-HPLC/TLC analysis; assay type: physicochemical; conditions: read-out: Stability
Procedure, shortened: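 Radiotracer incubated 120 min at 40 °C in 0.9% NaCl (pH 7.2), phosphate-saline (0.1 M sodium phosphate, 0.15 M NaCl, pH 7.2) or 0.01 M TRIS–HCl (pH 7.4 at 21 °C). Aliquots were taken at set times and analysed by radio-TLC on silica and by gradient radio-HPLC on RP-18 (MeCN/20 mM ammonium acetate, 254 nm), giving % unchanged tracer; n = 2.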

[18] = system: Mus musculus; test: Biodistribution in CD1 mouse dorsomedial hyphalmus in brain saggital section at 24 MBq, iv at 45 mins by autoradiography; assay type: ADME, organism-based; conditions: in vivo, 0.75 h
Procedure, shortened: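 Female CD-1 mouse given [18F]1 (24 MBq) i.v. and sacrificed at 45 min. Brain hemispheres frozen in isopentane (−35 °C), cut into 12 µm sagittal cryosections, thaw-mounted, air-dried and exposed to 18F-sensitive storage phosphor screens. Anterior olfactory bulb served as nontarget region for target-to-nontarget ratios.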

[19] = system: Pancreas; test: Biodistribution in CD1 mouse pancreas at 300 kBq, iv after 30 mins by gamma counting; assay type: ADME, organism-based; conditions: in vivo, 0.5 h; procedure, shortened: as §1
[20] = system: Femur; test: Biodistribution in CD1 mouse flushed femur at 300 kBq, iv after 30 mins by gamma counting; assay type: ADME, organism-based; conditions: in vivo, 0.5 h; procedure, shortened: as §2
[21] = system: Spleen; test: Biodistribution in CD1 mouse spleen at 300 kBq, iv after 30 mins by gamma counting; assay type: ADME, organism-based; conditions: in vivo, 0.5 h; procedure, shortened: as §1
[22] = system: Mus musculus; test: Biodistribution in CD1 mouse large intestine at 300 kBq, iv after 30 mins by gamma counting; assay type: ADME, organism-based; conditions: in vivo, 0.5 h; procedure, shortened: as §1
[23] = system: Urinary bladder; test: Biodistribution in CD1 mouse bladder at 300 kBq, iv after 5 mins by gamma counting; assay type: ADME, organism-based; conditions: in vivo; procedure, shortened: as §2
[24] = system: Mus musculus; test: Biodistribution in CD1 mouse fat at 300 kBq, iv after 120 mins by gamma counting; assay type: ADME, organism-based, Adipose tissue; conditions: in vivo, 2 h; procedure, shortened: as §2
[25] = n-Octanol-phosphate-saline solution partition coefficient, log D of the compound at pH 7.2 by shake-flask method; assay type: physicochemical; procedure, shortened: as §4
[26] = system: Kidney; test: Biodistribution in CD1 mouse kidney at 300 kBq, iv after 5 mins by gamma counting; assay type: ADME, organism-based; conditions: in vivo; procedure, shortened: as §1
[27] = system: Blood; test: Biodistribution in CD1 mouse blood at 300 kBq, iv after 5 mins by gamma counting; assay type: ADME, organism-based; conditions: in vivo; procedure, shortened: as §2
[28] = system: Brain; test: Biodistribution in CD1 mouse brain at 300 kBq, iv after 120 mins by gamma counting; assay type: ADME, organism-based; conditions: in vivo, 2 h; procedure, shortened: as §2
[29] = system: Blood; test: Biodistribution in CD1 mouse blood at 300 kBq, iv after 30 mins by gamma counting; assay type: ADME, organism-based; conditions: in vivo, 0.5 h; procedure, shortened: as §2
[30] = system: Mus musculus; test: Biodistribution in CD1 mouse adrenals at 300 kBq, iv after 30 mins by gamma counting; assay type: ADME, organism-based, Adrenal gland; conditions: in vivo, 0.5 h; procedure, shortened: as §2
[31] = system: Mus musculus; test: Biodistribution in CD1 mouse thalmic nuclei in brain saggital section at 24 MBq, iv at 45 mins by autoradiography; assay type: ADME, organism-based; conditions: in vivo, 0.75 h; procedure, shortened: as §3
[32] = system: Cerebellum; test: Biodistribution in CD1 mouse cerebellum at 300 kBq, iv after 120 mins by gamma counting; assay type: ADME, organism-based; conditions: in vivo, 2 h; procedure, shortened: as §2
[33] = system: Mus musculus; test: Biodistribution in CD1 mouse lateral periaqueductal gray in brain saggital section at 24 MBq, iv at 45 mins by autoradiography; assay type: ADME, organism-based; conditions: in vivo, 0.75 h; procedure, shortened: as §3
[34] = system: Mus musculus; test: Biodistribution in CD1 mouse small intestine at 300 kBq, iv after 5 mins by gamma counting; assay type: ADME, organism-based; conditions: in vivo; procedure, shortened: as §1

Structure (SMILES): [18F]CC1OC2(CCN(Cc3ccccc3)CC2)c2ccccc21 (centres undefined)
- Drug uptake [1]: 2.62 % ID/g
- Drug uptake [2]: 46.35 % ID/g
- Drug uptake [3]: 6.27 % ID/g
- Drug uptake [4]: 3.95 % ID/g
- Drug uptake [5]: 3.52 % ID/g
- Drug uptake [6]: Active
- Drug uptake [7]: 0.97 % ID/g
- logD [8]: 2.45
- Ratio [9]: 1.34
- Drug uptake [10]: 0.92 % ID/g
- Drug uptake [11]: 2.52 % ID/g
- Drug uptake [12]: 3.98 % ID/g
- Drug uptake [13]: 3.05 % ID/g
- Drug uptake [14]: 2.09 % ID/g
- Drug uptake [15]: 2.12 % ID/g
- Drug uptake [16]: 5.58 % ID/g
- remaining at 2 h [17]: 100%
- Drug uptake [18]: Active
- Drug uptake [19]: 16.03 % ID/g
- Drug uptake [20]: 1.42 % ID/g
- Drug uptake [21]: 8.85 % ID/g
- Drug uptake [22]: 1.28 % ID/g
- Drug uptake [23]: 1.51 % ID/g
- Drug uptake [24]: 2.08 % ID/g
- logD [25]: 2.39
- Drug uptake [26]: 14.93 % ID/g
- Drug uptake [27]: 0.73 % ID/g
- Drug uptake [28]: 2.7 % ID/g
- Drug uptake [29]: 0.35 % ID/g
- Drug uptake [30]: 13.39 % ID/g
- Drug uptake [31]: Active
- Drug uptake [32]: 4.02 % ID/g
- Drug uptake [33]: Active
- Drug uptake [34]: 19.78 % ID/g

— ChEMBL document CHEMBL1938297, “Synthesis, radiofluorination and pharmacological evaluation of a fluoromethyl spirocyclic PET tracer for central σ1 receptors and comparison with fluoroalkyl homologs” (Bioorg Med Chem, 2012)
